In ChEMBL document CHEMBL1629545, “A morpholino oligomer targeting highly conserved internal ribosome entry site sequence is able to inhibit multiple species of picornavirus” (Antimicrob Agents Chemother, 2008) one finds Activity and FC data, which are given here for 1 molecule.

The subject of one series is HeLa. Nature of the series: Cytotoxicity against human HeLa cells at 1 to 10 uM after 24 hrs by MTS assay. The class given is cell-based. In short, it runs like this: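 HeLa cells at ~80% confluence, uninfected, exposed to 1–100 μM PPMO or water (mock) in serum-free DMEM-F-12 (1:1) for 24 h. MTS reagent was added for 4 h and absorbance read at 492 nm. Viability was expressed as percent of water-treated cells (set to 100%), averaged over 12 wells.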

The test system of the next series is Vero. Nature of the series: Cytotoxicity against African green monkey Vero cells at 10 uM after 24 hrs by MTS assay. The class given is cell-based. The settings on record: chlorocebus sabaeus. On the technique in general: Formazan colour is commonly taken as a measure of viable cells.
The next series concerns Poliovirus 1. Nature of the series: Antiviral activity against Human poliovirus type 1 infected in Human HeLa cells assessed as log reduction in viral titer at 5 uM measured after 24 hrs post infection by plaque assay. The class given is functional, organism-based. In short, it runs like this: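 Nearly confluent HeLa cells were infected 1 h with a clinical PV1 isolate (passaged once in Vero and once in HeLa) at MOI 0.05. Inoculum was replaced by medium with 10% calf serum containing PPMO (2.5 or 5 μM) or water, at 37°C. Supernatant titre at 24 h p.i. was measured by plaque assay with 36 h plaque development.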

Another series concerns SK-N-MC. Nature of the series: Cytotoxicity against human SK-N-MC cell at 10 uM after 24 hrs by MTS assay. Type of series: cell-based.
The subject of the next series is rhinovirus B14. Nature of the series: Antiviral activity against Human rhinovirus type 14 infected in Human HeLa cell assessed as log reduction in viral titer at 5 uM measured after 48 hrs post infection by plaque assay. The class given is functional, organism-based. The method, boiled down: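 HRV14 from an infectious clone was used to infect nearly confluent HeLa cells for 1 h at MOI 0.03. Cells were then kept in 10% calf serum medium with PPMO or water at 34°C. Supernatant titre at 48 h p.i. was measured by plaque assay at 34°C with 72 h plaque development. Two experiments were averaged.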

On to `Cc1cn([C@H]2CN(P(=O)(OC[C@@H]3CN(P(=O)(OC[C@@H]4CNC[C@H](n5cnc6c(=O)[nH]c(N)nc65)O4)N(C)C)C[C@H](n4cnc5c(N)ncnc54)O3)N(C)C)C[C@@H](COP(=O)(N(C)C)N3C[C@@H](COP(=O)(N(C)C)N4C[C@@H](COP(=O)(N(C)C)N5C[C@@H](COP(=O)(N(C)C)N6C[C@@H](COP(=O)(N(C)C)N7C[C@@H](COP(=O)(N(C)C)N8C[C@@H](COP(=O)(N(C)C)N9C[C@@H](COP(=O)(N(C)C)N%10C[C@@H](COP(=O)(N(C)C)N%11C[C@@H](COP(=O)(N(C)C)N%12C[C@@H](COP(=O)(N(C)C)N%13C[C@@H](COP(=O)(N(C)C)N%14C[C@@H](COP(=O)(N(C)C)N%15C[C@@H](COP(=O)(N(C)C)N%16C[C@@H](COP(=O)(N(C)C)N%17C[C@@H](COP(=O)(N(C)C)N%18C[C@@H](COP(=O)(N(C)C)N%19C[C@@H](COP(=O)(N(C)C)N%20C[C@@H](COP(=O)(N(C)C)N%21C[C@@H](COP(=O)(N(C)C)N%22C[C@@H](COP(=O)(N(C)C)N%23C[C@@H](COP(=O)(N(C)C)N%24CCN(C(=O)[C@H](CS)NC(=O)[C@H](Cc%25ccccc%25)NC(=O)[C@H](Cc%25ccccc%25)NC(=O)[C@H](CCCNC(=N)N)NC(=O)[C@H](CCCNC(=N)N)NC(=O)[C@H](CCCNC(=N)N)NC(=O)[C@H](CCCNC(=N)N)NC(=O)[C@H](CCCNC(=N)N)NC(=O)[C@H](CCCNC(=N)N)NC(=O)[C@H](CCCNC(=N)N)NC(=O)[C@H](CCCNC(=N)N)NC(=O)[C@@H](N)CCCNC(=N)N)CC%24)O[C@@H](n%24cnc%25c(=O)[nH]c(N)nc%25%24)C%23)O[C@@H](n%23cnc%24c(N)ncnc%24%23)C%22)O[C@@H](n%22cnc%23c(=O)[nH]c(N)nc%23%22)C%21)O[C@@H](n%21cnc%22c(N)ncnc%22%21)C%20)O[C@@H](n%20cnc%21c(N)ncnc%21%20)C%19)O[C@@H](n%19cnc%20c(N)ncnc%20%19)C%18)O[C@@H](n%18ccc(N)nc%18=O)C%17)O[C@@H](n%17cnc%18c(N)ncnc%18%17)C%16)O[C@@H](n%16ccc(N)nc%16=O)C%15)O[C@@H](n%15cnc%16c(=O)[nH]c(N)nc%16%15)C%14)O[C@@H](n%14cnc%15c(=O)[nH]c(N)nc%15%14)C%13)O[C@@H](n%13cnc%14c(N)ncnc%14%13)C%12)O[C@@H](n%12ccc(N)nc%12=O)C%11)O[C@@H](n%11cnc%12c(N)ncnc%12%11)C%10)O[C@@H](n%10ccc(N)nc%10=O)C9)O[C@@H](n9ccc(N)nc9=O)C8)O[C@@H](n8ccc(N)nc8=O)C7)O[C@@H](n7cnc8c(N)ncnc87)C6)O[C@@H](n6cnc7c(N)ncnc76)C5)O[C@@H](n5cnc6c(N)ncnc65)C4)O[C@@H](n4cnc5c(=O)[nH]c(N)nc54)C3)O2)c(=O)[nH]c1=O` (stereo not given in full), for which the Activity entry in the series on HeLa, in the series on Vero and in the series with SK-N-MC was “Non-toxic” in each case. Also, the FC in the series with Poliovirus 1 and in the series on rhinovirus B14 was 2 each time.
